# Bioassay records from PubChem.
# TDP2 absorb: human TDP2 enzyme inhibitors, primary screen, biochemical, epi absorbance, recombinant enzyme. T5PNP hydrolysis, p-nitrophenol absorbance 415 nm. inhibition, % at 12.8 µM. actives 0.34% (n = 370,000). AID 720702, 2013;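 active means inhibition above the mean of all tested compounds plus 3 SD, set per campaign, cut at about 25% in these data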;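 further: 0% = DMSO with enzyme and 100% = buffer with substrate but no TDP2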
#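 Assay system: recombinant human TDP2 / Reagent: T5PNP substrate at 5 mM, a TopII-DNA adduct mimic / Measured by: epi absorbance from released p-nitrophenol / Evaluation: % inhibition relative to enzyme-containing and enzyme-free wells / Control set: enzyme-free and DMSO wells / Replicates: each compound tested once, singlicate / Schedule: enzyme reaction with compound for 2 h at 37 °C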
# MBD2 DNA inh: inhibitors of MBD2 binding to methylated DNA, primary screen, biochemical, TR-FRET, DNA-binding domain, human | Methyl-CpG-binding domain protein 2 (Homo sapiens), Q9UBB5 | MBD2 binding to methylated oligonucleotide | inhibition, % at 4.4 µM | actives 0.31% (n = 370,000) | AID 686964, 2013; in the data active means inhibition above about 13%
# Target sequence (Q9UBB5 whole entry, looked up, the tested form may be a part): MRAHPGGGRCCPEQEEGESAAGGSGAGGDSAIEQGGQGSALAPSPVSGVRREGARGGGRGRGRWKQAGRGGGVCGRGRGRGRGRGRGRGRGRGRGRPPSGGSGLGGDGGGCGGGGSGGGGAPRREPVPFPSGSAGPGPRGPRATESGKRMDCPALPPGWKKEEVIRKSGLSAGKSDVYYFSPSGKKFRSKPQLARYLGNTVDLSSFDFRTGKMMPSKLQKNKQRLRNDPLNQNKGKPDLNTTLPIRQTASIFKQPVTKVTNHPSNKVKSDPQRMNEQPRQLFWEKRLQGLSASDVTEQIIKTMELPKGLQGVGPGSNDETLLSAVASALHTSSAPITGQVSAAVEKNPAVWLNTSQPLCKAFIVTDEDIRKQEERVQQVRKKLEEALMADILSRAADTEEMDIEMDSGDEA
# UHRF1 binding: UHRF1 methylated DNA binding inhibitors, primary screen, counter-screen for MBD2 inhibitor project, biochemical, TR-FRET, human UHRF1, single concentration; inhibition, % at 4.4 µM; actives 0.75% (n = 370,000); UHRF1 binding to methylated oligo; AID 687016, 2013;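 further: UHRF1 SRA domain binding a hemimethylated CpG hairpin DNA probe; 0% = median of test compound wells and 100% = reference inhibitor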
# LEDGF integ inh: blockers of LEDGF/p75-dependent integrase strand transfer – biochemical, TR-FRET, high throughput, primary screen; HIV-1 integrase (with human LEDGF/p75); TR-FRET IN-LEDGF/p75 DNA integration, Eu/Cy5; inhibition, % at 3.7 µM; actives 0.64% (n = 370,000); AID 743269, 2014;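 active means inhibition above the screen-wide mean plus 3 SD, cut at about 13% in these data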;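 further: signal is the Cy5 over europium emission ratio at 671 and 618 nm; 0% = plate median of compound wells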
# Rin1 Abl inh: inhibitors of Rin1-Abl protein binding, primary screen, biochemical, TR-FRET; Tyrosine-protein kinase ABL1 (Homo sapiens) + Ras and Rab interactor 1 (Homo sapiens), …; inhibition, % at 7.35 µM; actives 0.4% (n = 360,000); AID 588664, 2011; in the data active means inhibition above about 5%, passing the limit was not always enough
# UHRF1 ctr MBD2: UHRF1 methylated DNA binding inhibitors, counter-screen for MBD2 inhibitor project, biochemical, TR-FRET, human UHRF1; shares compounds with MBD2 DNA inh; UHRF1 binding to methylated oligonucleotide; inhibition, % at 4.4 µM; actives 25% (n = 1,000); AID 720530, 2013;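 further: UHRF1 SRA domain binding a labeled hemimethylated CpG hairpin DNA; 0% = vehicle only and 100% = reference inhibitor with vehicle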
# MBD2 confirm: inhibitors of MBD2 binding to methylated DNA, confirmation, biochemical, TR-FRET, DNA-binding domain, human; TR-FRET MBD2-DBD binding to methylated oligonucleotide; shares compounds with MBD2 DNA inh; actives 26% (n = 1,000); inhibition, % at 4.4 µM; AID 720531, 2013; in the data active means inhibition above about 14%
# * hit, by the source's call; x = not tested or not shown. Hits are enriched below; roughly 1.9% of the tested compounds scored in any of these assays. Unless noted, no stated cut-off is given here; in the data, active means inhibition above about 21%; inactive means the rest.
SMILES,TDP2 absorb,MBD2 DNA inh,UHRF1 binding,LEDGF integ inh,Rin1 Abl inh,UHRF1 ctr MBD2,MBD2 confirm
COc1ccc(C(=O)Nc2ccc(O)c3ccccc23)cc1,12,-3,9,9,0,x,x
Cc1ccc(NC(=O)CN(C)C(=O)CNC(=O)c2sc3ccccc3c2Cl)cc1,-5,50*,-3,6,-15,4,2
Cc1ccc(-n2c(SCC(=O)c3ccc(-c4ccccc4)cc3)nnc2-c2ccc(C(C)(C)C)cc2)cc1,2,-1,0,1,x,x,x
C=CCn1c(SCC(N)=O)nnc1-c1ccc(C)cc1,-8,-2,-1,-2,x,x,x
CC(C)C(NS(=O)(=O)c1cccc2nsnc12)C(=O)N1CCn2c1nc1ccccc12 (configuration not stated),6,14*,0,-2,-2,2,0
O=C(NCCO)c1cccc(-c2cnc3c(Nc4cccc(OC(F)(F)C(F)F)c4)nccn23)c1,-3,-10,-2,0,0,x,x
COC(=O)[C@]12C[C@H](CC(=O)NCCCN3CCCC3=O)C(=O)N(Cc3ccc4c(c3)OCO4)C1=C[C@H](C(C)C)O[C@@H]2C1CC1,12,-4,-1,-1,x,x,x
CNc1nc(N)c([N+](=O)[O-])c(Nc2ccccc2)n1,3,-1,0,0,x,x,x
CCOC(=O)[C@@]12CCCC3=C1N(CCC3)C(=O)[C@H]2CC(=O)N1CCOCC1,8,-1,0,-1,x,x,x
OCCCNCc1cccc2ccccc12,-1,15*,18,3,1,5,19*
Cn1cc(C[C@H](NC(=O)OC(C)(C)C)C(=O)N[C@@H](CO)Cc2ccccc2)c2ccccc21,-5,26*,2,1,5,7,2
O=C1OCC(c2ccccc2)=C1c1ccccc1,-6,22*,21*,4,5,36*,38*
CCCCCC/C(C)=C1/SC(=S)NC1=O,13,3,17,0,0,x,x
CC1CN(Cc2c(O)ccc3c2oc(=O)c2ccccc23)CC(C)O1 (configuration not stated),0,16*,19,5,-5,3,11
CC(c1ccco1)N(C(=O)c1ccccc1NS(=O)(=O)c1cccc([N+](=O)[O-])c1)c1ccccn1 (configuration not stated),x,x,x,x,1,x,x
O=C(CCc1nc2ccccc2c(=O)[nH]1)Nc1ccc(N2CCCCC2)cc1,2,-1,-4,-2,2,x,x
COc1ccccc1C=NNC(=O)CSc1nc2ccccc2n1Cc1ccc(Cl)cc1,2,-1,0,-3,x,x,x
CCOC(=O)N1CCN(C(=O)c2ccc(C#CC3(O)CCCCC3)cc2)CC1,19,15*,26*,8,0,11,1
CC(C)(C)c1ccc(-c2nnc(SCc3cccc4ccccc34)n2Cc2ccco2)cc1,-14,2,0,2,x,x,x
CC1=NNC(=O)C1CCC(=O)N/N=C/c1ccccc1 (configuration not stated),-7,27*,-1,-5,-2,7,2
CCCc1ccc(C(=O)NNC(=O)c2ccc(Br)cc2)cc1,1,15*,2,2,-1,8,10
O=C(N/N=C/C=C/c1ccccc1)c1cc(C2CC2)[nH]n1,-4,21*,-2,0,-1,1,0
Cc1cccc(NC(=O)[C@@H]2CC(=O)O[C@@H]2c2ccccc2)c1C,-2,5,2,-3,x,x,x
CCCCCCOC(=O)Cc1c(C)nc(-c2ccccc2)[nH]c1=O,5,13*,15,-4,-2,3,2
CC1(C)CC(=O)C2=C(C1)OC(N)=C(C#N)[C@@H]2c1ccccc1[N+](=O)[O-],6,18*,-2,1,-4,4,2
SMILES,TDP2 absorb,MBD2 DNA inh,UHRF1 binding,LEDGF integ inh,Rin1 Abl inh,UHRF1 ctr MBD2,MBD2 confirm
CCSc1nc(O)c(Cc2ccccc2)c(=O)[nH]1,0,13*,14,-1,2,4,6
COc1ccc(S(=O)(=O)N2CCN(C(=O)c3cc4c(s3)CCC4)CC2)cc1,-6,22*,46*,7,-2,46*,43*
Cc1c(NC(=O)C(C)OC(=O)c2sc3ccccc3c2Cl)c(=O)n(-c2ccccc2)n1C (configuration not stated),9,-2,-3,5,-5,x,x
CN1[C@@H](Cc2ccccc2)COc2cc(F)ccc2S1(=O)=O,-14,2,3,2,x,x,x
CNc1ccccc1,-2,0,3,-3,-1,x,x
COc1ccc(NC(=O)CN(C)C(=O)c2cccc(-n3cccc3)c2)cc1,20,33*,58*,5,1,43*,38*
O=C(CSc1nnc(-c2cccs2)n1Cc1ccco1)Nc1ccc(OCc2ccccc2)cc1,-12,-2,1,3,x,x,x
O=c1ccc2[n+]([O-])c3ccc(O)cc3oc-2c1,9,28*,78*,61*,2,73*,31*
CN(Cc1ccccc1N1CCCC1)C(=O)c1cc2cc(Cl)ccc2o1,-6,31*,1,4,0,11,7
